Screening data as filed in PubChem.
Rows were chosen to be rich in hits. Some 2.7% of all compounds tested hit in one or more screens of this group.
Yeast lifespan up: extends the lifespan of yeast; S. cerevisiae growth with nicotinamide, OD615; deaD strain in restrictive glucose medium; inhibition of the nicotinamide effect, % at 10 µM; actives 0.68% (n = 130,000); AID 775;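 active = inhibition above a set limit, placed 3 SD over the median of all compounds, cut at about 26% in these data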
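assay system = DeaD-strain S. cerevisiae | measured by = absorbance at 615 nm | probe or stimulus = nicotinamide 1.5 mM | buffer or medium = CSMM-D glucose medium, restrictive | times = 48 h at 30 °C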
RAM network inh: inhibitors of the yeast RAM network; S. cerevisiae dse1pr::URA3 reporter, 5-FOA growth OD615, 2 d; analog-sensitive cbk1-as2 kinase mutant strain; inhibition, % at 50 µM; actives 1.8% (n = 190,000);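 active = inhibition above a set limit, 3 SD over mean compound inhibition, cut at about 8.4% in these data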;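 also: inhibition rescues growth on 5-FOA so higher OD means more RAM inhibition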
sdo1 growth: compounds rescuing growth of sdo1-depleted yeast, bone marrow failure model. z-score at 10 µM. S. cerevisiae sdo1-depleted JHY4D growth rescue, OD600 30 h; hits give high values; pdr5 snq2 efflux-pump mutant strain. actives 0.21% (n = 140,000);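 active = z-score above 3 at both the 24 hr and the 30 hr optical density reads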
BB579 growth dn: yeast BB579 growth reduction in restrictive medium | AID 804 | S. cerevisiae BB579 growth, OD615, 48 h | inhibition, % at 10 µM | actives 0.51% (n = 140,000);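 active = inhibition above a set limit, 3 SD over the mean compound inhibition, cut at about 44% in these data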
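Test system: S. cerevisiae DeaD strain BB579 yeast; Medium: restrictive CSMM-D medium; Compound: one dose, 10 µM compound with 0.25% DMSO; Incubation: 4 h cell preincubation, 48 h compound exposure, 30 °C humidified; Signal: OD at 615 nm; Benchmarks: amphotericin B at 10 µg/mL as positive control.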
Of the large screens only hits and unclear results are named; the others gave an inactive call.

O=C(NCCc1nnc2ccc(NCc3ccc(Cl)cc3)nn12)c1ccccc1	RAM network inh 8.5 (no result: Yeast lifespan up, sdo1 growth, BB579 growth dn)
O=S(=O)(c1ccc(F)c2ccccc12)N1CCCCC1	RAM network inh 8.9
Cc1noc(C)c1COc1ccc(C(=O)OCc2nnc(-c3ccc(Cl)cc3)o2)cc1	RAM network inh 10.0
COc1ccc(Cc2[nH]n3c(=O)c(Cl)c(C)nc3c2-c2ccccc2)cc1	RAM network inh 11 (no result: Yeast lifespan up, sdo1 growth, BB579 growth dn)
CN(c1ccccc1)S(=O)(=O)c1cccc(C(=O)OCC(=O)NCc2ccc3c(c2)OCO3)c1	RAM network inh 10.3
O=C(O)CCN1CCc2ccccc2C1c1cccs1 (stereo not drawn)	none (no result: Yeast lifespan up, sdo1 growth, BB579 growth dn)
Cc1ccc(S(=O)(=O)Oc2ccccc2/C=N/N=C(N)N)cc1	none (no result: Yeast lifespan up, sdo1 growth, BB579 growth dn)
Cc1ccc(C(=O)/C=C/c2ccc(-c3ccc(C)cc3)o2)cc1	Yeast lifespan up 28
C=CCOc1c(Cl)cc(CNc2ccc(N(C)C)cc2)cc1OC	RAM network inh 8.4
COCCCNC(=O)c1c(N)n(/N=C/c2ccccn2)c2nc3ccccc3nc12	none
O=C1CSC(=S)N1c1cccnc1	BB579 growth dn 44.4
CN(CC(O)CON=C1c2ccccc2-c2ccccc21)S(=O)(=O)c1ccc(Br)cc1 (stereo not drawn)	RAM network inh 9.3
COc1ccc(CN(Cc2cc3cccc(C)c3n3nnnc23)C(=O)N2CCOCC2)cc1	none (no result: Yeast lifespan up, sdo1 growth, BB579 growth dn)
CCS(=O)(=O)c1ccc2c(c1)N(S(C)(=O)=O)CC(C(=O)NN)O2 (stereo not drawn)	none (no result: Yeast lifespan up, sdo1 growth, BB579 growth dn)
CCc1nnc(NS(=O)(=O)c2ccc(Nc3ccc4nonc4c3[N+](=O)[O-])cc2)s1	none (no result: Yeast lifespan up, sdo1 growth, BB579 growth dn)
Cc1cc(C(=O)OCC(=O)Nc2cc(S(=O)(=O)N(C)C)ccc2C)c2ccccc2n1	none (no result: Yeast lifespan up, sdo1 growth, BB579 growth dn)
N=c1c2c(-c3ccccc3)c(-c3ccccc3)n(Cc3ccco3)c2ncn1CCCN1CCOCC1	none (no result: Yeast lifespan up, sdo1 growth, BB579 growth dn)
Fc1cccc2sc(Nc3nnc(-c4ccccc4)o3)nc12	Yeast lifespan up 60
COc1ccccc1C1=NN(C2=NN=C(N)Cc3ncnn32)C(O)(C(F)(F)F)C1 (stereo not drawn)	none (no result: Yeast lifespan up, sdo1 growth, BB579 growth dn)
CCOc1ccc(S(=O)(=O)N2CCCCC2)c(C)c1C	none (no result: Yeast lifespan up, sdo1 growth, BB579 growth dn)
CCCNC(=O)CS(=O)Cc1nc(-c2ccccc2C)oc1C (stereo not drawn)	none
COc1nc(OC)nc(N2CCC(C(=O)NC3CC3)CC2)n1	none (no result: Yeast lifespan up, sdo1 growth, BB579 growth dn)
CC1CCCN(C2=C(Cl)C(=O)N(c3cccc(Cl)c3)C2=O)C1 (stereo not drawn)	RAM network inh 10
Cc1ccccc1-n1nnnc1SCC(C)C	none (no result: Yeast lifespan up, sdo1 growth, BB579 growth dn)
C/C(=N\NC(=O)c1ccc(CSc2cccc3cccnc23)cc1)C1CCCCC1	BB579 growth dn 71
COC(=O)c1cc(NC(=O)c2ccc(F)cc2)cc(C(=O)OC)c1	none (no result: Yeast lifespan up, sdo1 growth, BB579 growth dn)
CCOC(=O)Cc1csc(NC(=S)NC(=O)c2cccc([N+](=O)[O-])c2)n1	none
CC1CC(C)CN(C(=O)c2cc3cc(Br)cc(Br)c3o2)C1 (stereo not drawn)	none (no result: Yeast lifespan up, sdo1 growth, BB579 growth dn)
N#CCCn1cc(C(=O)Nc2ccc(C(=O)O)cc2)c(-c2cccs2)n1	none (no result: Yeast lifespan up, sdo1 growth, BB579 growth dn)
O=C1c2ccc(Oc3ccc4c(c3)C(=O)N(CCCCO)C4=O)cc2C(=O)N1CCCCO	none
COc1ccc(-c2cc(C(=O)N3CCN(c4ccccc4)CC3)no2)cc1OC	none
c1ccc(-c2cc(N3CCOCC3)nc3ccccc23)cc1	Yeast lifespan up 94
Cc1cc([N+](=O)[O-])nn1CCCC(=O)Nc1cc(Oc2ccccc2)cc([N+](=O)[O-])c1	RAM network inh 10.2
Cc1[nH]c2ccc(-c3n[nH]c(=S)n3-c3ccc(Br)cc3)cc2c1C	RAM network inh 10.2 (no result: Yeast lifespan up, sdo1 growth, BB579 growth dn)
Cc1cc([N+](=O)[O-])nn1CCCC(=O)Nc1cc(Oc2ccc(F)cc2)cc([N+](=O)[O-])c1	RAM network inh 8.9
CC1CCN(S(=O)(=O)c2ccc(NC(=O)CN3CCOCC3)cc2)CC1	none
O=C(/C(=N\O)n1cncn1)c1ccc(Cl)cc1Cl	none (no result: Yeast lifespan up, sdo1 growth, BB579 growth dn)
Cc1nn(C)c(=O)n1N(C)c1ncc(C(F)(F)F)cc1Cl	none (no result: Yeast lifespan up, sdo1 growth, BB579 growth dn)
CC(C)CSC1=NSC2=NC(=O)/C(=C\c3cccs3)C(=N)N12	none
O=C(c1ccco1)N(CCC(c1ccccc1)c1ccco1)Cc1ccco1 (stereo not drawn)	RAM network inh 8.8
COc1cc(NC2c3ccccc3C(=O)N2c2ccc(C)cn2)cc(OC)c1OC (stereo not drawn)	Yeast lifespan up 27
c1ccc(-c2n[nH]c3c2CCC3)cc1	none
O=C1C(Cl)=C(N2CCCCC2)C(=O)C(Cl)=C1c1cnc(N2CCCCC2)s1	RAM network inh 9.5 (no result: Yeast lifespan up)
CSC1=NSC2=NC(=O)/C(=C/c3coc4ccc(O)cc4c3=O)C(=N)N12	none
Cc1cc(C(=O)COc2ncnc3sccc23)c(C)n1C1CC1	none
CCOC(=O)c1cc(-c2ccccc2)sc1NC(=O)C(C)Sc1nnnn1C (stereo not drawn)	none
CCN1C(=O)/C(=C\C=C\c2ccccc2[N+](=O)[O-])SC1=S	RAM network inh 8.6 (no result: Yeast lifespan up, sdo1 growth, BB579 growth dn)
O=C(CNC(=S)N(Cc1ccccc1)Cc1ccccc1F)NCCc1ccccc1	RAM network inh 11 (no result: Yeast lifespan up, sdo1 growth, BB579 growth dn)
Cc1ccc(Cl)cc1N1CCN(C(=O)C2(S(=O)(=O)c3ccc(Cl)cc3)CC2)CC1	none
CC(C)C(c1nnnn1CC1CCCO1)N1CCN(Cc2ccc3c(c2)OCO3)CC1 (stereo not drawn)	none
CC(C)Cn1cnc2c(c(-c3ccccc3)c(-c3ccccc3)n2Cc2ccco2)c1=N	Yeast lifespan up 28.3
O=C(COC(=O)Cc1c(Cl)cccc1Cl)Nc1ccccc1-c1ccccc1	RAM network inh 10
Nc1c(S(=O)(=O)c2cccs2)c2nc3ccccc3nc2n1Cc1cccs1	RAM network inh 9.1
Cc1ccc(NC(=O)CNC2CCS(=O)(=O)C2)cc1C (stereo not drawn)	none (no result: Yeast lifespan up, sdo1 growth, BB579 growth dn)
O=C(/C=C\c1ccc(-c2ccccc2)o1)c1ccccc1	RAM network inh 9.6
CNC(=O)c1[nH]cnc1C(=O)Nc1ccccn1	none (no result: Yeast lifespan up, sdo1 growth, BB579 growth dn)
CCCCCCOC(=O)C(C#N)c1nc2ccccc2nc1N1CCN(C)CC1 (stereo not drawn)	none
CC(NC(=S)Nc1ccc([N+](=O)[O-])cc1)c1ccncc1 (stereo not drawn)	none (no result: Yeast lifespan up, sdo1 growth, BB579 growth dn)
COc1ccccc1C(=O)Oc1cc(N)n(S(=O)(=O)c2ccc(C)cc2)n1	Yeast lifespan up 45
COc1ccc(CNCc2cn(-c3cccc(F)c3)nc2-c2ccc(C)o2)cc1	none (no result: Yeast lifespan up, sdo1 growth, BB579 growth dn)
CC(C)N=c1scc(-c2ccco2)n1/N=C/c1ccc(O)c(O)c1	BB579 growth dn 92.0
CN(c1ccccc1)S(=O)(=O)c1cccc(NS(=O)(=O)c2ccc(/C=C/C(=O)O)cc2)c1	none (no result: Yeast lifespan up, sdo1 growth, BB579 growth dn)
CCCCc1oc2ccccc2c1C(=O)c1cc(I)c(OCCN(CC)CC)c(I)c1	BB579 growth dn 99 (no result: RAM network inh)
Cc1ccc(S(=O)(=O)c2c(N)n(CCN3CCOCC3)c3nc4ccccc4nc23)cc1C	RAM network inh 11
Cc1ccc(C)c(N2CCN(c3cnn(-c4nc5ccccc5s4)c(=O)c3Cl)CC2)c1	RAM network inh 9.1
COC(=O)c1cc(C(=O)c2ccc(Cl)cc2)n2c(=O)/c(=C\N(C)C)sc12	none (no result: Yeast lifespan up, sdo1 growth, BB579 growth dn)
COc1ccccc1C(CCNS(=O)(=O)c1ccc(C)cc1)c1ccco1 (stereo not drawn)	RAM network inh 10.0
O=C(CSc1nccn1-c1ccccc1)c1ccc(Br)cc1	RAM network inh 10.7
COCCCn1c(SCc2nc3ccccc3c(=O)[nH]2)nc2ccccc2c1=O	RAM network inh 9.5
COc1cc(S(=O)(=O)N(CCc2ccccc2)Cc2cccs2)ccc1-n1cnnn1	RAM network inh 9.1 (no result: Yeast lifespan up)
